Source: PubChem (The Scripps Research Institute Molecular Screening Center)
Most compounds without a hit are left out; they make up all but 4.5% or so of the library.
OX1R antag-1: human HCRTR1 antagonism; O43613; CHO/OX1R cells, Fluo-8 calcium fluorescence, orexin A; inhibition, % at 5 µM; 0.43% of 330,000 active;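 active means inhibition above its plate's threshold, mean inhibition of all tested compounds on the plate plus 3 SD, cut at about 37% in these data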
Target sequence (O43613 whole entry, looked up): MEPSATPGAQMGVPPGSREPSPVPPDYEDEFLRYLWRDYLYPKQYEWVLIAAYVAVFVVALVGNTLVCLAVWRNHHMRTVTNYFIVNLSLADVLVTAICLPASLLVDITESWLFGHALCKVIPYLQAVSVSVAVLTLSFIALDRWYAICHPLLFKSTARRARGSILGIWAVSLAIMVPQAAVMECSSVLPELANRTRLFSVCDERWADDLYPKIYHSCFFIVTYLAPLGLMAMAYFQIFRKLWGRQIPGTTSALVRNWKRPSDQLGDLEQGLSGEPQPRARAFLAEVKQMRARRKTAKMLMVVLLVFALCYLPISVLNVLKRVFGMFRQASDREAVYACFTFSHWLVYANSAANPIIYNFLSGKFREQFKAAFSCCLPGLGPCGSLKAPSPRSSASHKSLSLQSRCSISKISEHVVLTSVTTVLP
TAAR1 agonist: human TAAR1 agonism | AID 624467 | activation, % at 3 µM | CHO RD-HGA16 TAAR1, Fluo-8 calcium fluorescence; vehicle wells 0%, saturating PEA agonist 100% | Q96RJ0 | 0.99% of 360,000 active;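 active means activation above the mean activation of all test compounds in the run plus 3 SD, cut at about 38% in these data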
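Benchmarks: low control DMSO, high control PEA (EC100); System: CHO RD-HGA16 cells carrying human TAAR1 plus Gα16; Detection: Fluo-8 fluorescence, 5 s baseline then 140 s kinetic read; Schedule: 17-24 h plating, Fluo-8 75 min 37 °C, 30 min RT; Read-out basis: % activation from peak over basal fluorescence ratio, DMSO-to-PEA scaled.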
CHO parental Ca: counter-screen: ATP calcium response change in parental CHO cells; AID 463079; 0.63% of 330,000 active; inhibition, % at 5.6 µM; parental CHO-K1, ATP-induced calcium, Fluo-8 fluorescence;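 active means inhibition above that plate's mean sample inhibition plus 3 SD, cut at about 26% in these data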
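Assay system – parental CHO cells · Reagent – ATP stimulus · Detection – intracellular calcium via Fluo-8 no-wash fluorescent dye · Evaluation – percent inhibition of ATP-evoked calcium rise, normalized to controls · Controls – ATP wells versus no-ATP DMSO wells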
GPR7 antagonist: blocks human GPR7 receptor signaling; GPR7-expressing cells, fluorescence antagonist assay; 1.1% of 290,000 active; AID 1861; inhibition, % at 4.4 µM; in the data active means inhibition above about 16%, passing the limit was not always enough;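 further: cells stimulated with the agonist NPW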
Target sequence (P48145 whole entry, looked up): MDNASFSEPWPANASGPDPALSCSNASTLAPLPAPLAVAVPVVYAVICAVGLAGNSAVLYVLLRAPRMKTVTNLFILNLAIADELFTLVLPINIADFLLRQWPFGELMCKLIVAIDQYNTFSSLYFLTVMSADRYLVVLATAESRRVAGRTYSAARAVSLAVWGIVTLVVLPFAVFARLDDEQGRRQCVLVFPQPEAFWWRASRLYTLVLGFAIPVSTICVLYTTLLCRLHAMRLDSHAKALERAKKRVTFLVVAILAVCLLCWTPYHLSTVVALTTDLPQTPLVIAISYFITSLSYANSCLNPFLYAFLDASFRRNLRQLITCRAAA
TAAR1 antag: human TAAR1 antagonism; inhibition, % at 3 µM; CHO RD-HGA16 TAAR1, Fluo-8 calcium fluorescence, antagonist; AID 624466; 1.5% of 360,000 active;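 active means inhibition above a per-plate cutoff, the mean inhibition of test compounds on that plate plus 3 SD, cut at about 49% in these data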
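System: CHO RD-HGA16 cells bearing hTAAR1. Reagent: EC80 β-phenethylamine stimulus. Schedule: seeding 17-24 h prior, 75-min 37 °C, 30-min RT dye loading. Signal: Fluo-8 intracellular calcium dye fluorescence, real-time kinetic reads. Read-out: % inhibition from peak post-agonist over basal fluorescence ratio. Benchmarks: vehicle wells and EC80 agonist wells. Replicates: n of 1.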
OX1R antag-2: blocks the human orexin 1 receptor; OX1R-expressing cells, FRET antagonist read-out; inhibition, % at 6.6 µM; 1.8% of 330,000 active; AID 485270; in the data active means inhibition mostly above about 38%, no sharp cut-off; inactive means mostly below about 40%
OX1R HTRF confirm: OX1R (human) antagonism, HTRF confirmed; shares compounds with OX1R antag-2; OX1R-expressing cells, HTRF antagonist assay; inhibition, % at 6.6 µM; 49% of 1,800 active; AID 492964; in the data active means inhibition above about 55%;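 further: CHO cells expressing OX1R stimulated with orexin A at about EC80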
CHO-K1 HTRF: counter-screen: parental CHO-K1 HTRF response; shares compounds with OX1R antag-2; parental CHO-K1 cells, HTRF counterscreen; inhibition, % at 6.6 µM; 48% of 1,800 active; AID 493232; in the data active means inhibition above about 17%
Of the large screens only hits and unclear results are named; the others gave an inactive call (follow-up assays come after a bar, where shown).

COc1cc(N=c2oc3c(C)ncc(CO)c3cc2C(N)=O)cc(OC)c1OC	OX1R antag-2 121 | OX1R HTRF confirm 55 | CHO-K1 HTRF 58
O=C(Nc1ccc2nn(-c3ccccc3)nc2c1)c1ccco1	OX1R antag-2 94.7 | OX1R HTRF confirm 70.7 | CHO-K1 HTRF inactive
CCCn1cnc2cc(NC(=O)c3ccco3)ccc21	OX1R antag-2 93.9 | OX1R HTRF confirm inactive | CHO-K1 HTRF inactive
CN1CCc2c(sc(NC(=O)c3ccc([N+](=O)[O-])o3)c2C(N)=O)C1	OX1R antag-2 90 | OX1R HTRF confirm inactive | CHO-K1 HTRF 31
CC(C)c1ccc(NC(=O)C(c2ccc3c(c2)OCO3)N2CCC3(CC2)OCCO3)cc1 (stereo not drawn)	none
O=C(Nc1cccc2ccccc12)c1ccc([N+](=O)[O-])s1	none
CN1C(=O)C2(N=c3ccccc3=N2)c2ccccc21	OX1R antag-2 79 (no result: TAAR1 agonist, TAAR1 antag) | OX1R HTRF confirm 86 | CHO-K1 HTRF inactive
CCOC(=O)N[C@H](C(=O)N1CCC[C@H]1C(=O)NC1CCCC1)C1CCCCC1	none (no result: OX1R antag-1, CHO parental Ca, GPR7 antagonist, OX1R antag-2)
O=C(Cc1ccc([N+](=O)[O-])cc1)N/N=C/c1ccc([N+](=O)[O-])o1	none
Cc1cnc(C(=O)OCC(=O)Nc2cc(-c3ccccc3)nn2-c2ccccc2)cn1	none (no result: GPR7 antagonist)
COC(=O)c1ccccc1NC(=O)c1cc[n+](C)cc1	OX1R antag-2 83 (no result: GPR7 antagonist) | OX1R HTRF confirm inactive | CHO-K1 HTRF 49
COc1ccc2oc(=O)c(C(=O)NCc3ccc(F)cc3)cc2c1	none
O=C(O)c1ccc2c3c(ncnc13)-c1ccccc1C2=O	OX1R antag-2 186 (no result: TAAR1 agonist, TAAR1 antag) | OX1R HTRF confirm 58 | CHO-K1 HTRF 98
O=C(Nc1ccc([N+](=O)[O-])cc1)C(=O)Nc1cccc(C(=O)O)c1	OX1R antag-2 79 | OX1R HTRF confirm inactive | CHO-K1 HTRF 32
O=C(CN1CCC(C(=O)c2ccc(Cl)cc2)CC1)NC1CCCC1	none
CCCCCCC(=O)N=Nc1c(O)[nH]c2ccc([N+](=O)[O-])cc12	none
Nc1ncnc(N)c1NC(=O)c1ccccc1	none (no result: OX1R antag-1, CHO parental Ca, GPR7 antagonist, OX1R antag-2)
COc1ccc(CCN=C(N)Nc2nc(C)cc(C)n2)cc1	none
Cc1ccc2nc(Nc3ccccc3)c(/C=N/O)c(=O)n2c1	OX1R antag-2 98 | OX1R HTRF confirm 62 | CHO-K1 HTRF inactive
Cn1c(O)c(N=NC(=O)CNC(=O)c2ccco2)c2ccccc21	OX1R antag-2 79 | OX1R HTRF confirm inactive | CHO-K1 HTRF 48
O=C(Cn1cnc2cc([N+](=O)[O-])ccc2c1=O)NCc1ccccc1	OX1R antag-2 95.3 | OX1R HTRF confirm 54.9 | CHO-K1 HTRF 61.9
COc1cc(CCNC(=O)CCCn2c(=O)c3cccn3c3cccnc32)cc(OC)c1OC	none
COCc1cc(=O)[nH]c2c1c(-c1ccccc1)nn2C	none
CCCN1CCC(=NNc2ccc(S(N)(=O)=O)cc2[N+](=O)[O-])CC1	OX1R antag-2 85 | OX1R HTRF confirm inactive | CHO-K1 HTRF 56
O=C(Nc1cccc(Cl)c1)c1cc(N=Nc2ccc([N+](=O)[O-])cc2Cl)ccc1O	OX1R antag-2 77 | OX1R HTRF confirm 57 | CHO-K1 HTRF 23
Cc1csc2c(N3CCN(S(=O)(=O)c4ccc(Cl)cc4)CC3)ncnc12	none
O=C(CN1C(=O)NC(Cc2ccccc2)C1=O)Nc1ccccc1F (stereo not drawn)	none (no result: GPR7 antagonist)
Brc1cccc(-c2nnc(SCc3nc4ccccc4[nH]3)o2)c1	OX1R antag-2 80 | OX1R HTRF confirm inactive | CHO-K1 HTRF inactive
[O-][n+]1c2ccccc2[n+]([O-])c2cc(O)ccc21	OX1R antag-2 92 | OX1R HTRF confirm 63 | CHO-K1 HTRF 111
COc1ccc(C(=O)NCCN2C(=O)S/C(=C\c3cccnc3)C2=O)c(OC)c1OC	OX1R antag-2 82 | OX1R HTRF confirm 58 | CHO-K1 HTRF 24
O=C(O)c1ccc(Nc2cc(Cl)c3nonc3c2[N+](=O)[O-])cc1	OX1R antag-2 96 | OX1R HTRF confirm 62 | CHO-K1 HTRF 98
CC(C)(C)C(=O)c1c(N)[nH]c(C(=O)c2ccccc2)c1-c1ccc([N+](=O)[O-])cc1	none (no result: OX1R antag-1, CHO parental Ca, GPR7 antagonist, OX1R antag-2)
CCOC(=O)N1CCN(C2=C(NS(=O)(=O)c3ccc(NC(C)=O)cc3)C(=O)c3ccccc3C2=O)CC1	OX1R antag-2 83 | OX1R HTRF confirm 59 | CHO-K1 HTRF 83
CCOC(=O)C1CCN(C2=C(NS(=O)(=O)c3ccc(Cl)cc3)C(=O)c3ccccc3C2=O)CC1	OX1R antag-2 114 | OX1R HTRF confirm 119 | CHO-K1 HTRF 42
Cc1ccc(N=Nc2c(=O)[nH]n3c(C)cc(C)nc23)cc1	OX1R antag-2 173.9 | OX1R HTRF confirm inactive | CHO-K1 HTRF 80.0
COc1ccc(C(=O)NC(=S)NNC(=O)c2ccco2)cc1	none
O=C(CCC(=O)NNC(=O)c1ccc([N+](=O)[O-])cc1)NCc1ccccc1	OX1R antag-2 90.7 | OX1R HTRF confirm inactive | CHO-K1 HTRF 39.1
O=Nc1c2nc3ccccc3n(O)c-2c2ccccc12	OX1R antag-2 91 | OX1R HTRF confirm inactive | CHO-K1 HTRF 49
CCOc1ccc(-c2nnc(SCC(=O)O)n2Cc2ccccc2)cc1	none
CCOC(=O)c1c(CSC(=N)N)n(C)c2cc(Br)c(OC(C)=O)cc12	none
Nc1ncc(-c2ccc([N+](=O)[O-])cc2)cn1	OX1R antag-2 105 | OX1R HTRF confirm inactive | CHO-K1 HTRF 41
Cn1ncc2c(Nc3ccc4ccccc4c3)ncnc21	OX1R antag-2 78.0 | OX1R HTRF confirm 77.6 | CHO-K1 HTRF inactive
CC(C)N(Cc1ccccc1)C(=O)C1CCCN(c2ncnc3c2nc2n3CCCCC2)C1 (stereo not drawn)	none
Cc1nc(N2CCN(Cc3ccc4c(c3)OCO4)CC2)c2cc(-c3ccccc3)sc2n1	none
Cc1ccccc1-c1cnc(C(O)c2ccc(-c3ccccc3)cc2)[nH]1 (stereo not drawn)	none (no result: OX1R antag-1, CHO parental Ca, GPR7 antagonist, OX1R antag-2)
COc1ccc(NC(=O)CSc2nnnn2C)c([N+](=O)[O-])c1	OX1R antag-2 117 | OX1R HTRF confirm inactive | CHO-K1 HTRF 46
COc1ccc2cc3cc(C(=O)NCCc4ccc(OC)c(OC)c4)oc3nc2c1	none
NC1=NC[C@H](Cc2ccc(O)cc2)N1CCCCC1CCCCC1	none (no result: GPR7 antagonist)
O=C(CSc1nc2ccccc2[nH]1)Nc1cc(C(F)(F)F)ccc1N1CCOCC1	OX1R antag-2 87 | OX1R HTRF confirm inactive | CHO-K1 HTRF inactive
O=C(NNC(=O)c1ccc([N+](=O)[O-])cc1Cl)c1ccncc1	OX1R antag-2 103 | OX1R HTRF confirm inactive | CHO-K1 HTRF 44
